From ChEMBL document CHEMBL2390927, “Design, synthesis and antimicrobial evaluation of novel benzimidazole type of Fluconazole analogues and their synergistic effects with Chloromycin, Norfloxacin and Fluconazole” (2013) come the findings set out here.

One assay has as its system Candida. The experiment in a line: Antifungal activity against Candida mycoderma after 24 hrs by two-fold serial dilution method. The format is functional. The method in brief: (§1)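 Spore suspension in sterile distilled water from one-day-old cultures on Sabouraud agar, final 1–5 × 10³ spore mL⁻¹. Compound stocks diluted in sterile RPMI 1640 as two-fold serial dilutions in microdilution plates. MIC is the lowest concentration completely inhibiting growth. Growth monitored visually and spectrophotometrically, in triplicate.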

A further assay concerns Escherichia coli. The assay can be described thus: Antibacterial activity against Escherichia coli JM109 after 24 hrs by two-fold serial dilution method. The conditions noted are these: JM109, 24 h. It counts as functional.
The next assay has as its system Bacillus subtilis. The assay can be described thus: Antibacterial activity against Bacillus subtilis ATCC 21216 after 24 hrs by two-fold serial dilution method. It counts as functional. The conditions noted are these: ATCC 21216, 24 h. The method in brief:
(§2)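 MIC taken as the lowest concentration giving complete growth inhibition, by standard two-fold serial dilution in 96-well plates following NCCLS. Stocks in DMSO, diluted in Mueller–Hinton broth. Inoculum adjusted with sterile saline to 1 × 10⁵ CFU. DMSO with inoculum and no drug served as solvent control. Growth read visually and spectrophotometrically, in triplicate.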

For assay [1], the system named is Staphylococcus aureus. The assay can be described thus: Antibacterial activity against Staphylococcus aureus ATCC 6538 after 24 hrs by two-fold serial dilution method. The format is functional. The note with it: ATCC 6538, 24 h.
A further assay deals with Saccharomyces cerevisiae. The experiment in a line: Antifungal activity against Saccharomyces cerevisiae after 24 hrs by two-fold serial dilution method. It counts as functional. The method in brief:
as §1

In another assay the test system is Salmonella typhi. The experiment in a line: Antibacterial activity against Bacillus typhi after 24 hrs by two-fold serial dilution method. The format is functional, Salmonella enterica subsp. enterica serovar Typhi. The conditions noted are these: Salmonella enterica. Summed up:
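Two-fold serial dilution in 96-well plates following NCCLS; compounds dissolved in DMSO as stocks, then diluted in Mueller-Hinton broth; bacterial suspension adjusted with sterile saline to 1 × 10⁵ CFU; MIC taken as lowest concentration completely inhibiting growth, monitored visually and spectrophotometrically; DMSO-plus-inoculum well as solvent control; triplicate.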

The test system of the next assay is Cyberlindnera jadinii. The assay can be described thus: Antifungal activity against Candida utilis after 24 hrs by two-fold serial dilution method. The format is functional. The note with it: Williopsis jadinii. The method in brief: as §1
The next assay concerns Micrococcus luteus. The experiment in a line: Antibacterial activity against Micrococcus luteus ATCC 4698 after 24 hrs by two-fold serial dilution method. It counts as functional. The conditions noted are these: ATCC 4698, 24 h. Summed up:
as §2

The next assay deals with Aspergillus flavus. The assay can be described thus: Antifungal activity against Aspergillus flavus after 24 hrs by two-fold serial dilution method. The format is functional. The method in brief:
as §1

For another assay, the system named is Candida albicans. The experiment in a line: Antifungal activity against Candida albicans ATCC 76615 after 24 hrs by two-fold serial dilution method. The format is functional. The note with it: ATCC 76615, 24 h. The method in brief: as §1
A further assay concerns Pseudomonas aeruginosa. The assay can be described thus: Antibacterial activity against Pseudomonas aeruginosa ATCC 27853 after 24 hrs by two-fold serial dilution method. It counts as functional. The note with it: ATCC 27853, 24 h. Summed up: as §2
In assay [2] the test system is Staphylococcus aureus. The experiment in a line: Antibacterial activity against methicillin-resistant Staphylococcus aureus N315 after 24 hrs by two-fold serial dilution method. It counts as functional. The conditions noted are these: N315, 24 h.
In a further assay the test system is Bacillus. The assay can be described thus: Antibacterial activity against Bacillus proteus ATCC 13315 after 24 hrs by two-fold serial dilution method. The format is functional. The note with it: ATCC 13315, 24 h. The method in brief: as §2

≈ marks a conversion by molar mass, not a printed value.

Broadly, the MIC is the lowest concentration found to suppress growth. Turning to `FC(F)(F)c1cc(N(Cc2nc3ccccc3[nH]2)Cc2ccc(Cl)cc2Cl)cc(C(F)(F)F)c1`, the MIC was found to be 64 µg/mL (≈ 123 µM) in the assay with Candida; 64 µg/mL (≈ 123 µM) in the assay with Escherichia coli; 64 µg/mL (≈ 123 µM) in the assay with Bacillus subtilis; 64 µg/mL (≈ 123 µM) against Staphylococcus aureus [1]; 32 µg/mL (≈ 61.7 µM) in the assay with Saccharomyces cerevisiae; 64 µg/mL (≈ 123 µM) against Salmonella typhi. Further, the MIC amounted to 64 µg/mL (≈ 123 µM) with Cyberlindnera jadinii; 128 µg/mL (≈ 247 µM) in the assay with Micrococcus luteus; 64 µg/mL (≈ 123 µM) with Aspergillus flavus; 64 µg/mL (≈ 123 µM) with Candida albicans; 128 µg/mL (≈ 247 µM) against Pseudomonas aeruginosa; 64 µg/mL (≈ 123 µM) in the assay with Staphylococcus aureus [2]. The same molecule showed an MIC with Bacillus of 32 µg/mL (≈ 61.7 µM).

For `Cc1cc(=O)oc2cc(OCCCCCCN(Cc3nc4ccccc4[nH]3)c3ccc(F)cc3)ccc12`, the MIC in the assay with Candida was 32 µg/mL (≈ 64.1 µM); against Escherichia coli it was 128 µg/mL (≈ 256 µM); against Bacillus subtilis, 16 µg/mL (≈ 32 µM); in the assay with Staphylococcus aureus [1], 32 µg/mL (≈ 64.1 µM); with Saccharomyces cerevisiae, 32 µg/mL (≈ 64.1 µM); against Salmonella typhi it was 64 µg/mL (≈ 128 µM). The MIC is 16 µg/mL (≈ 32 µM) against Cyberlindnera jadinii; 128 µg/mL (≈ 256 µM) against Micrococcus luteus; 32 µg/mL (≈ 64.1 µM) in the assay on Aspergillus flavus; 16 µg/mL (≈ 32 µM) against Candida albicans; 16 µg/mL (≈ 32 µM) with Pseudomonas aeruginosa; 128 µg/mL (≈ 256 µM) with Staphylococcus aureus [2]. Further, in the assay with Bacillus, inhibition of growth (MIC) required 64 µg/mL (≈ 128 µM).

Regarding `CC(=O)c1cc2ccc(OCc3ccc(CN(Cc4nc5ccccc5[nH]4)c4ccc(C)cc4)cc3)cc2oc1=O`, the MIC against Candida turned out to be 128 µg/mL (≈ 235 µM); against Escherichia coli, 128 µg/mL (≈ 235 µM); in the assay with Bacillus subtilis, 64 µg/mL (≈ 118 µM); against Staphylococcus aureus [1], 128 µg/mL (≈ 235 µM); in the assay on Saccharomyces cerevisiae, 32 µg/mL (≈ 58.9 µM); with Salmonella typhi, 128 µg/mL (≈ 235 µM). In addition, the MIC against Cyberlindnera jadinii is 64 µg/mL (≈ 118 µM); against Micrococcus luteus, 128 µg/mL (≈ 235 µM); against Aspergillus flavus, 64 µg/mL (≈ 118 µM); in the assay with Candida albicans it was 64 µg/mL (≈ 118 µM); against Pseudomonas aeruginosa, 128 µg/mL (≈ 235 µM); in the assay on Staphylococcus aureus [2] it was 64 µg/mL (≈ 118 µM). The MIC against Bacillus turned out to be 256 µg/mL (≈ 471 µM).

`Fc1ccccc1N(CCCCn1c2ccccc2c2ccccc21)Cc1nc2ccccc2[nH]1`: the MIC against Candida was determined as 64 µg/mL (≈ 138 µM); in the assay on Escherichia coli, 128 µg/mL (≈ 277 µM); against Bacillus subtilis it was 64 µg/mL (≈ 138 µM); with Staphylococcus aureus [1] it was 64 µg/mL (≈ 138 µM); against Saccharomyces cerevisiae it was 64 µg/mL (≈ 138 µM); in the assay with Salmonella typhi, 128 µg/mL (≈ 277 µM). Besides, the MIC was 32 µg/mL (≈ 69.2 µM) in the assay on Cyberlindnera jadinii; 128 µg/mL (≈ 277 µM) against Micrococcus luteus; 64 µg/mL (≈ 138 µM) in the assay on Aspergillus flavus; 32 µg/mL (≈ 69.2 µM) in the assay with Candida albicans; 64 µg/mL (≈ 138 µM) in the assay with Pseudomonas aeruginosa; 128 µg/mL (≈ 277 µM) in the assay with Staphylococcus aureus [2]. This molecule had an MIC against Bacillus of 64 µg/mL (≈ 138 µM).

As for `CCCCCCCCN(Cc1nc2ccccc2[nH]1)c1ccc(C)cc1.Cl.Cl`, the MIC against Candida is 128 µg/mL; against Escherichia coli it was 128 µg/mL; against Bacillus subtilis it was 128 µg/mL; against Staphylococcus aureus [1], 64 µg/mL; with Saccharomyces cerevisiae, 64 µg/mL; against Salmonella typhi, 64 µg/mL. Also, the MIC against Cyberlindnera jadinii was 64 µg/mL; in the assay with Micrococcus luteus, 64 µg/mL; against Aspergillus flavus it was 128 µg/mL; against Candida albicans it was 64 µg/mL; in the assay with Pseudomonas aeruginosa it was 128 µg/mL; in the assay on Staphylococcus aureus [2] it was 128 µg/mL. In addition, inhibition of growth in the assay on Bacillus (MIC) required 64 µg/mL.

As to `O=C(N[C@H](CO)[C@H](O)c1ccc([N+](=O)[O-])cc1)C(Cl)Cl` [CHLORAMPHENICOL], the MIC against Bacillus subtilis amounted to 32 µg/mL (≈ 99 µM); against Staphylococcus aureus [1], 8 µg/mL (≈ 24.8 µM); against Salmonella typhi it was 32 µg/mL (≈ 99 µM); in the assay on Micrococcus luteus it was 8 µg/mL (≈ 24.8 µM); in the assay with Bacillus it was 32 µg/mL (≈ 99 µM).

In the case of `OC(Cn1cncn1)(Cn1cncn1)c1ccc(F)cc1F` [FLUCONAZOLE], the MIC in the assay with Candida came to 4 µg/mL (≈ 13.1 µM); against Saccharomyces cerevisiae, 16 µg/mL (≈ 52.2 µM); against Cyberlindnera jadinii, 8 µg/mL (≈ 26.1 µM); in the assay with Aspergillus flavus, 256 µg/mL (≈ 836 µM); in the assay with Candida albicans, 1 µg/mL (≈ 3.27 µM).

In the case of `CCn1cc(C(=O)O)c(=O)c2cc(F)c(N3CCNCC3)cc21` [NORFLOXACIN], the MIC in the assay with Escherichia coli stood at 1 µg/mL (≈ 3.13 µM); against Bacillus subtilis, 2 µg/mL (≈ 6.26 µM); against Staphylococcus aureus [1] it was 8 µg/mL (≈ 25.1 µM); with Salmonella typhi it was 1 µg/mL (≈ 3.13 µM); against Micrococcus luteus, 1 µg/mL (≈ 3.13 µM); with Pseudomonas aeruginosa it was 1 µg/mL (≈ 3.13 µM). Besides, the MIC was found to be 1 µg/mL (≈ 3.13 µM) against Staphylococcus aureus [2] and 4 µg/mL (≈ 12.5 µM) against Bacillus.
